Measured values gathered from unrelated publications.
Target: Calcium/calmodulin-dependent protein kinase kinase 2 (CAMKK2, Homo sapiens, UniProt Q96RR4)

O=C(O)[C@@H]1[C@@H](Cn2nnc3ccccc3c2=O)CC[C@H]1C(=O)c1ccc(OCCC2CCOCC2)cc1
remaining binding (cell-free assay, competition with immobilised ligand; 1 µM): 100%

O=C(NCC1CCOCC1)c1n[nH]cc1NC(=O)c1c(F)cccc1F
remaining binding (binding, competition with immobilised ligand; 1 µM): 68%

CC(C)CC(=O)N1CCc2nc(-c3ccc(Br)cc3)nc(N(C)Cc3ccccc3)c2C1
remaining binding (cell-free assay, competition with immobilised ligand; 0.1 µM): 100%

O=C(c1ccc(Nc2ncc(Cl)c(-c3ccc(Cl)s3)n2)cc1)N1CCC(N2CCCC2)CC1
remaining binding (binding, competition with immobilised ligand; 1 µM): 65%

c1cnn2ncc(-c3ccnc(N4CCC45COC5)n3)c2c1
remaining binding (binding; 1 µM): 80%

Nc1ncc2c(n1)-c1c([nH]c3ccc(C#CC4CC4)cc13)CCCC2
remaining binding (binding, competition with immobilised ligand; 1 µM): 94%

CNC(=O)[C@@H]1CC[C@@H](n2c(-c3ccc4cnccc4c3)nc3ccc(C(=O)NCc4cccc(C(N)=O)c4)cc32)C1
remaining binding (binding, competition with immobilised ligand; 1 µM): 85%

Cc1cc(NC(=O)c2cccc(S(F)(F)(F)(F)F)c2)cc(-n2ccn3nc(-c4cccnc4)cc23)c1
remaining binding (cell-free assay, competition with immobilised ligand; 1 µM): 99.6%

O=C(c1ccc(Nc2nccc(-c3cc4ccccc4s3)n2)cc1)N1CCC(N2CCCC2)CC1
remaining binding (binding, competition with immobilised ligand; 1 µM): 82%

N[C@@H]1CCN(c2nccc(-c3cnn4ncccc34)n2)C1
remaining binding (binding; 1 µM): 100%

CCN1CCN(Cc2ccc(C(=O)Nc3ccc(C)c(Oc4ccc5c(c4)CC(=O)N5)c3)cc2C(F)(F)F)CC1
remaining binding (binding, competition with immobilised ligand; 1 µM): 96%

CN(c1nccc(-c2cnn3ncccc23)n1)C1CC1
remaining binding (binding; 1 µM): 100%

FC(F)(F)Oc1cccc(-c2cnc3ccc(-c4ccncc4)nn23)c1
remaining binding (cell-free assay, competition with immobilised ligand; 5 µM): 55%

C[C@@H](c1cccc(C#N)c1)n1cc(Cl)cc(C(N)=O)c1=N
remaining binding (cell-free assay, competition with immobilised ligand; 1 µM): 100%

COc1ccnn2ncc(-c3ccnc(N(C)C)n3)c12
remaining binding (binding; 1 µM): 80%

c1cncc(-c2cccc(Nc3nccc(NC4CCCCC4)n3)c2)c1
remaining binding (binding, competition with immobilised ligand; 10 µM): 69%

CC1CCCN1c1nccc(-c2cnn3ncccc23)n1 (centres unmarked)
remaining binding (binding; 1 µM): 100%

C[C@H](c1ccc(F)cc1)N(Cc1cccc(C(=O)O)c1)C(=O)c1cnc2ccccc2c1
remaining binding (cell-free assay, competition with immobilised ligand; 1 µM): 95%

C[C@H]1CCN(c2nccc(-c3cnn4ncccc34)n2)C1
remaining binding (binding; 1 µM): 74%

CCC(=N\O)/C(C)=C/c1ccc(F)cc1
remaining binding (cell-free assay, competition with immobilised ligand; 1 µM): 98%
